Results on three compounds are retold here after ChEMBL document CHEMBL1123363, “(5-Amino-1,3-dimethyl-1H-pyrazol-4-yl)(2-fluorophenyl)methanones . A series of novel potential antipsychotic agents” (J Med Chem, 1986).

A short description of experiment [1]: Displacement of [3H]flunitrazepam from rat brain GABA-A benzodiazepine receptor.
The nature of experiment [2]: Extrapyramidal side effect test in cebus monkey. It is filed as functional. Particulars: read-out: MED. Summed up: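 Groups of three to six were then dosed by gavage and observed hourly for 6–8 h for dystonia or dyskinesia. Any unequivocal sign counted as a positive response. Minimal effective dose was determined in at least three animals.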
Experiment [3] concerns Mus musculus. Nature of the experiment: Inhibition of apomorphine-induced climbing in mice after intraperitoneal administration. As to conditions: ip. The format is functional. Summed up: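 Male Swiss–Webster mice (25–35 g), ten per dose, were acclimated 30 min in cylindrical cages and then dosed ip. One hour later they received apomorphine 3 mg/kg sc. Climbing was scored in 30-s tests every 5 min for 30 min, starting 15 min after apomorphine. ED50 from at least three doses by nonlinear regression.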

The species entered for experiment [4] is Mus musculus. Briefly: Ability to inhibit locomotor activity using ataxia test. It is filed as functional. As to conditions: read-out: MED. Summed up: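 Male Swiss–Webster mice (20–30 g, unfasted), nine per dose in groups of three, dosed ip in 0.2% methocel (dose as parent compound) 1 h before testing. Ataxia was scored first on an inverted screen over 60 s as % of mice falling. […] ED50 from at least three doses.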

Experiment [5] is filed under the species Rattus norvegicus. Nature of the experiment: Compound was tested for adenylate cyclase activity in rat corpus striatum. The format is functional. Summed up: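 Rat corpus striatum homogenates from male Long–Evans rats (200–300 g) were incubated with dopamine held at 20 μM while test compound concentration was varied. Cyclic AMP formed was measured by radioimmunoassay, with assays run in triplicate.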

A short description of experiment [6]: Inhibition of sidman avoidance in squirrel monkeys after peroral administration. The format is functional. As to conditions: po. The method in brief: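 Mature squirrel monkeys, trained on a modified Sidman avoidance lever schedule, were dosed orally and tested in 6-h sessions. Inhibition was expressed as % of each animal's own nondrug responding. At least three doses were given to four animals, with sessions at least 1 week apart. ED50 from nonlinear regression.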

Experiment [7] relates to Rattus norvegicus. Briefly: Compound was tested for its affect on the accumulation of the dopamine metabolite homovanillic acid (HAV) in the rat striatum at 25 mg/kg dose after peroral administration. Particulars: route oral. The format is functional. The method in brief: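 Male Long–Evans rats were dosed orally and decapitated 2 h later. Striatal HVA was isolated on Sephadex G-10 and measured spectrofluorometrically, expressed as % control ± SEM.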

Another experiment concerns the target Dopamine receptor. Briefly: Binding affinity for dopamine receptor in rat striatal membrane using [3H]haloperidol as radioligand. The format is cell membranes, Striatum. The method in brief: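 Nonspecific binding defined with (+)-butaclamol at 0.1 μM final. IC50 fitted by nonlinear curve fit from four or five concentrations in triplicate.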
Experiment [8] has as its target GABA-A receptor; anion channel. Nature of the experiment: Displacement of [3H]GABA from rat brain Gamma-aminobutyric acid receptor. Summed up: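 GABA binding in membranes of rat whole brain minus cerebellum and brain stem (male Long-Evans, 150–250 g), using [3H]-GABA at 25 nM final. GABA at 1 mM final was the reference. IC50 from four or five concentrations by nonlinear curve fitting.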
On the technique in general: Displacement assays read how much labelled ligand stays bound in the presence of the test substance.

In experiment [9] the target is T1, Adrenergic receptor alpha-1 (Rattus norvegicus, UniProt P15823+P23944+P43140).
T1 sequence (P15823 whole entry): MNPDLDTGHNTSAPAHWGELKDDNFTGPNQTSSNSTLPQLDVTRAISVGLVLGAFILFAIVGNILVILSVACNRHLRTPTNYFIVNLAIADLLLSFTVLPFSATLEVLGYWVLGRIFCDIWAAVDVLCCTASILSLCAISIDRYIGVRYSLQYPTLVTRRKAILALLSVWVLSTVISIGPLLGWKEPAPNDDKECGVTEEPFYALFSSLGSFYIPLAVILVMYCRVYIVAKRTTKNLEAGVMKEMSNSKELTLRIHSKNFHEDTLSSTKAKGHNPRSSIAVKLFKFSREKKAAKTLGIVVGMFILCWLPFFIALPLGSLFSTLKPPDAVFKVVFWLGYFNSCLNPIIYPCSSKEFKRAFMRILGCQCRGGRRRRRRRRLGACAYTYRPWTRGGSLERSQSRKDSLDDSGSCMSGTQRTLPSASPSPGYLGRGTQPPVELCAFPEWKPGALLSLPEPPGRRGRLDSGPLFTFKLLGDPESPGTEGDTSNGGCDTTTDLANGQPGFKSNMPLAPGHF
T1 sequence (P23944 whole entry): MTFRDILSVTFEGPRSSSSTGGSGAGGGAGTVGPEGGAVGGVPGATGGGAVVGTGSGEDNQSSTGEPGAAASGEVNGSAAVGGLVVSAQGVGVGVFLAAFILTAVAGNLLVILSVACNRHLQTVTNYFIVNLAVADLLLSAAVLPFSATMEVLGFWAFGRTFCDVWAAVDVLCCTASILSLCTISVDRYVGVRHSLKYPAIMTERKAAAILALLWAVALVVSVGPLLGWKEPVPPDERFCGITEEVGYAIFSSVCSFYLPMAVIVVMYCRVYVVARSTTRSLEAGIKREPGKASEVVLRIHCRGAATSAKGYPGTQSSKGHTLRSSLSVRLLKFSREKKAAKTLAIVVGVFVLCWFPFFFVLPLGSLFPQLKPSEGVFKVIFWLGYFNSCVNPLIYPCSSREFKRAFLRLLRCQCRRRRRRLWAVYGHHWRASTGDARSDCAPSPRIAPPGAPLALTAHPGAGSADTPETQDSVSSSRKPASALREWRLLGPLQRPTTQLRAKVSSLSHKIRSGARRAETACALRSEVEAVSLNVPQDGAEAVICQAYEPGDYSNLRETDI
T1 sequence (P43140 whole entry): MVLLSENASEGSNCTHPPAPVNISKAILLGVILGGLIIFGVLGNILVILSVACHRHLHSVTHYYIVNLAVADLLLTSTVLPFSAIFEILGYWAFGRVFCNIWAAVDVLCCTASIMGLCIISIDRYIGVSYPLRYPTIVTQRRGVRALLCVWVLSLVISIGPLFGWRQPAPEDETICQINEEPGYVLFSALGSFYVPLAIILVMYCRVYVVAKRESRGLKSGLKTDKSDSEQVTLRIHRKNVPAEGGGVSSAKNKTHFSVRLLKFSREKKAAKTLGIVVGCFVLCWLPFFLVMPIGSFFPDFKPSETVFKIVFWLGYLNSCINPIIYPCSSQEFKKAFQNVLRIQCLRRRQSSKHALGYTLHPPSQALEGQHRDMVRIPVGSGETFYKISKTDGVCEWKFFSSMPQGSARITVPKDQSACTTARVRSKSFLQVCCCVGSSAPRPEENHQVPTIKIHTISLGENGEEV

As a reminder, the IC50 is the concentration that inhibits the measured activity by half. One may read the ED50 as the midpoint of the dose-response relation.

Consider `CCN(CC)CC(=O)Nc1c(C(=O)c2ccccc2F)c(C)nn1C`, for which the IC50 (in [1]; in the experiment listed under Rattus norvegicus [5]) was above 10 µM each time. Also, the minimal effective dose in [2] is above 100 mg/kg; in the experiment filed under Mus musculus [4] it was 30 mg/kg. Besides, the median effective dose (ED50) in the experiment on Mus musculus [3] is above 100 mg/kg; in [6], 15.6 mg/kg. For the same compound, the Control in the experiment on Rattus norvegicus [7] was 114.9%.
On to `Cc1nn(C)c(N)c1C(=O)c1ccccc1F`, for which the IC50 (in experiment [1]; on Dopamine receptor; in [8]; in experiment [9]) was above 10 µM each time. In addition, the minimal effective dose in the experiment filed under Mus musculus [4] was below 10 mg/kg.
Consider `Cc1nn(C)c(NC(=O)CNCCCN2CCCCC2C)c1C(=O)c1ccccc1F` (configuration not stated), for which the IC50 (in experiment [1]; at Dopamine receptor; in experiment [8]; in the experiment filed under Rattus norvegicus [5]; in experiment [9]) was above 10 µM throughout. Further, the minimal effective dose in [2] is above 200 mg/kg; in the experiment listed under Mus musculus [4], 30 mg/kg. The ED50 with Mus musculus [3] is above 100 mg/kg; in experiment [6], 12.7 mg/kg. In addition, the Control with Rattus norvegicus [7] came out at 95.8%.
